Results taken from ChEMBL document CHEMBL1155242, “Radiolabeled 5-iodo-3'-O-(17beta-succinyl-5alpha-androstan-3-one)-2'-deoxyuridine and its 5'-monophosphate for imaging and therapy of androgen receptor-positive cancers: synthesis and biological evaluation” (J Med Chem, 2009).

How the values were obtained:
[1] = Chemical stability in RPMI-1640 serum-free medium assessed as half life at 12.2 uCi by HPLC analysis; assay type: physicochemical
[2] = target: Albumin (Mus musculus, UniProt P07724); assay: Binding affinity to mouse serum albumin at 10 to 20 uCi/mL after 60 mins by size-exclusion HPLC analysis; assay type: ADME; details: isolated protein, 1 h
Albumin, sequence (P07724 whole entry): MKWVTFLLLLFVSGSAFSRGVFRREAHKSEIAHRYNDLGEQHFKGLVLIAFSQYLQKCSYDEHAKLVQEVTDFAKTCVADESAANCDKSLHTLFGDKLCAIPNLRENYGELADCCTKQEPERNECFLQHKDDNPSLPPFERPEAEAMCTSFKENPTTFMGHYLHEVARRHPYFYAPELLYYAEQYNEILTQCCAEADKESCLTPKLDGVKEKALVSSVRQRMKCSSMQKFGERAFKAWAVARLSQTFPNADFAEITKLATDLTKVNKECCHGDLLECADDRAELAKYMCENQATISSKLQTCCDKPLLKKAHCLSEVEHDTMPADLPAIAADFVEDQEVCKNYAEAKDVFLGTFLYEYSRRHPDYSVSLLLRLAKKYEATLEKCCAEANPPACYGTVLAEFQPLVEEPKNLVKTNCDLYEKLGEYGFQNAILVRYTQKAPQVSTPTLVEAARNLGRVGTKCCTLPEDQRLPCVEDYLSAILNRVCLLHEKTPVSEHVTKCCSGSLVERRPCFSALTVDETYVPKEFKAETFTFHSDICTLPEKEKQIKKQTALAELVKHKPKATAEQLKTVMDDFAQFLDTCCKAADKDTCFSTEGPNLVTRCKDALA
How it was run: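 Radioiodinated compound incubated 60 min with human, rabbit or mouse serum, or with purified human SHBG. Aliquots analysed on a TSK3000 size-exclusion column: 0.1 M potassium phosphate/0.1 M Na2SO4 (1:1, pH 6.8) for 20 min, then 0–40% CH3CN over 20 min, held 30 min, 0.7 mL/min. Protein-bound versus free radioactivity read from the peaks.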

[3] = Ratio of drug level in tumor to liver in athymic NCr mouse xenografted with human OVCAR-3 cells at 180 uCi, ip administered 9 days after tumor implantation as six fractionated doses every 4 days measured after 72 hrs by gamma counting; assay type: ADME, organism-based; details: in vivo
[4] = Chemical stability in RPMI-1640 serum-free medium assessed as intact compound remaining at 12.2 uCi up to 6 hrs by HPLC analysis; assay type: physicochemical; details: read-out: Stability
[5] = Ratio of drug level in tumor to uterus in athymic NCr mouse xenografted with human OVCAR-3 cells at 180 uCi, ip administered 9 days after tumor implantation as six fractionated doses every 4 days measured after 24 hrs by gamma counting; assay type: ADME, organism-based; details: in vivo
[6] = Biodistribution in nonadherent tumors in stomach of athymic NCr mouse xenografted with human OVCAR-3 cells at 45 uCi, ip after 72 hrs by gamma counting; assay type: ADME, organism-based; details: in vivo
How it was run: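 Athymic NCr-nu/nu mice with ip OVCAR-3; 45 μCi given ip without prior SSKI. Whole-body planar imaging at 72 h with region-of-interest analysis as percent of whole-body activity; peritoneal lavage cells and ascites counted.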

[7] = Ratio of drug level in tumor to kidney in athymic NCr mouse xenografted with human OVCAR-3 cells at 180 uCi, ip administered 9 days after tumor implantation as six fractionated doses every 4 days measured after 48 hrs by gamma counting; assay type: ADME, organism-based; details: in vivo
[8] = Chemical stability in RPMI-1640 serum-free medium assessed as compound hydrolysis at 12.2 uCi after 24 hrs by HPLC analysis; assay type: physicochemical; details: read-out: Activity
[9] = Ratio of drug level in tumor to uterus in athymic NCr mouse xenografted with human OVCAR-3 cells at 180 uCi, ip administered 9 days after tumor implantation as six fractionated doses every 4 days measured after 1.5 hrs by gamma counting; assay type: ADME, organism-based; details: in vivo
[10] = system: OVCAR-3; assay: Cytotoxicity against human OVCAR-3 cells expressing androgen receptor assessed as cell survival at 0.01 to 5 uCi/mL after 24 hrs; assay type: functional
[11] = Ratio of drug level in tumor to kidney in athymic NCr mouse xenografted with human OVCAR-3 cells at 180 uCi, ip administered 9 days after tumor implantation as six fractionated doses every 4 days measured after 1.5 hrs by gamma counting; assay type: ADME, organism-based; details: in vivo
[12] = target: T1, Sex hormone-binding globulin (Homo sapiens, UniProt P04278); assay: Binding affinity to human sex hormone binding globulin at 10 to 20 uCi/mL after 60 mins by instant thin layer chromatography; assay type: ADME; details: 1 h
T1 sequence (P04278 whole entry): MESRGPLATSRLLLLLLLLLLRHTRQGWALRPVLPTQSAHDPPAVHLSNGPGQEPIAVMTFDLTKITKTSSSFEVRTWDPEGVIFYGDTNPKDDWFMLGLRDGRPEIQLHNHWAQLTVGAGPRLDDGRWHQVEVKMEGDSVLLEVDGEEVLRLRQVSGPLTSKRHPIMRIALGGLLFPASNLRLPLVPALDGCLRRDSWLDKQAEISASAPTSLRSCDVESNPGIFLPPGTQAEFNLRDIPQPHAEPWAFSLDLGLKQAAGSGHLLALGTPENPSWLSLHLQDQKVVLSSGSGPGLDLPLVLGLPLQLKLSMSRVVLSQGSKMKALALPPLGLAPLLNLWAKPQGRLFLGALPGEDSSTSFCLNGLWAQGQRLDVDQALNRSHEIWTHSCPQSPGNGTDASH

[13] = Ratio of drug level in tumor to spleen in athymic NCr mouse xenografted with human OVCAR-3 cells at 180 uCi, ip administered 9 days after tumor implantation as six fractionated doses every 4 days measured after 24 hrs by gamma counting; assay type: ADME, organism-based; details: in vivo
[14] = Biodistribution in peritoneum of athymic NCr mouse xenografted with human OVCAR-3 cells at 1.12 uCi, ip after 24 hrs by gamma counting; assay type: ADME, organism-based; details: in vivo
[15] = system: OVCAR-3; assay: Antitumor activity against human OVCAR-3 cells xenografted in athymic NCr mouse assessed as tumor burden in peritoneum at 0.25 mCi, ip administered 31 days after tumor implantation as single bolus dose measured 55 days after implantation by gamma counting in presence of SHBG (Rvb= 4.1 +/- 0.6 g); assay type: functional

Compound	t1/2 [1]	Activity [2]	Ratio [3]	remaining at 6 h, 12.2 uCi [4]	Ratio [5]	Drug uptake [6]	Ratio [7]	degraded at 24 h, 12.2 uCi [8]	Ratio [9]	Survival [10]	Ratio [11]	Activity [12]	Ratio [13]	Drug uptake [14]	Activity [15]
C[C@]12CCC(=O)C[C@@H]1CC[C@@H]1[C@@H]2CC[C@]2(C)[C@@H](OC(=O)CCC(=O)O[C@H]3C[C@H](n4cc([125I])c(=O)[nH]c4=O)O[C@@H]3CO)CC[C@@H]12	54.2 h	Not Active	21.8	90%	29.9	3.4%	61.8	30%	1.4	95%	0.9	Active	27.4	> 95%	
C[C@]12CCC(=O)C[C@@H]1CC[C@@H]1[C@@H]2CC[C@]2(C)[C@@H](OC(=O)CCC(=O)O[C@H]3C[C@H](n4cc([125I])c(=O)[nH]c4=O)O[C@@H]3COP(=O)(O)O)CC[C@@H]12															3.1 g
